This is a sample that favours compounds with a hit; in the whole collection about 2.4% have one here.
Rtt109 HAT inh: blocks Candida albicans Rtt109/Vps75 acetyltransferase activity. Q5AAJ8. AID 540336. inhibition, % at 34.9 µM. purified Rtt109/Vps75, ThioGlo CoA-SH fluorescence, 4 h. hit rate 0.16% among 330,000;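 active = inhibition of at least 50% in every replicate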
HIV Env fusion: HIV envelope-mediated fusion inhibition. HeLa-JRFL Env/CEM21 cell fusion, luciferase. hit rate 1.1% among 360,000. inhibition, % at 12.3 µM;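 active = mean replicate inhibition score of at least 50 and every replicate individually at or above 50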;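 also: 0% = plate neutral controls and 100% = maraviroc near 300 nM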
miR122 inh: blocks miR-122 activity in Huh7 sensor cells; Huh7 miR-122 Renilla luciferase sensor, 48 h; neutral wells = 0, positive control = 100; activation (reporter increase), % at 12.5 µM; hit rate 0.3% among 340,000;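 active = mean replicate activation score at least 90 and every replicate individually at or above 90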;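 also: higher luciferase means less miR-122 activity so hits act as miR-122 inhibitors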
Cneo AK release: Cryptococcus neoformans lysis via adenylate kinase release; C. neoformans lysis, adenylate kinase release luminescence, 4 h; normalised: neutral wells 0, clomiphene wells 100; lysis activity, % at 15 µM; hit rate 0.2% among 360,000; AID 651654;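 active = mean lysis activity across replicates of at least 80%, whatever share of replicates individually reach that level; inactive = mean lysis activity below 80%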
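Schedule: static 4 h at 37 °C with compound, 1 h detection; system: C. neoformans cells; benchmarks: Clomiphene as positive control; buffer or medium: fresh YPD medium; measure: luminescence rise reflecting yeast cell lysis; measured by: luminescent adenylate kinase detection reagent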
dFosB act-1: mouse delta FosB homodimer activation; purified delta FosB, TAMRA-CDK5 oligo fluorescence polarization; percent of positive-control signal above neutral wells; activation, % at 25 µM; hit rate 0.99% among 340,000; AID 493131;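 active = mean activation above about 17%, with every replicate also reaching it, limit read from the data, passing the limit was not always enough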
Target sequence (P13346 whole entry, looked up): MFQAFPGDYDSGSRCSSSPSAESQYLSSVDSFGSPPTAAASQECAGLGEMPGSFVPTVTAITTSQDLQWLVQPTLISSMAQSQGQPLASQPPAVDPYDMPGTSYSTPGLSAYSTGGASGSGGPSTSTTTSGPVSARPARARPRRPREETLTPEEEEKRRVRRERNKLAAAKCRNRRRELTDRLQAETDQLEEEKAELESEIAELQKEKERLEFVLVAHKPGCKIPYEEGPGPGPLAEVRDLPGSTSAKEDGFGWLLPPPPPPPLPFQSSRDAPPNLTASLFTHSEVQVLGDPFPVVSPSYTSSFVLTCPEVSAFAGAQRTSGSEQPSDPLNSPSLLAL
INS-1E GSIS act: GLuc luminescence reporter in INS-1E cells, primary screen for activators of glucose-dependent secretion of insulin | activation, % at 16.6 µM | INS-1E GLuc reporter insulin secretion, 2-3 h | hit rate 0.61% among 370,000;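 active = lowest replicate activation of at least 40%, so every replicate reaches that level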;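 also: 0% = median of neutral control wells and 100% = median of IBMX positive control wells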
dFosB act-2: enhances mouse delta FosB homodimer binding to DNA; shares compounds with dFosB act-1; activation, % at 24.9 µM; 2,400 tested, under 10 active; purified delta FosB, TAMRA-CDK5 oligo fluorescence polarization; normalised: neutral wells 0, positive control 100; AID 588690;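 active = highest replicate activation at or above 34% and every replicate reaching that threshold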;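 also: higher polarization means more probe DNA bound by delta FosB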
* hit, by the source's call; ? = inconclusive; . = no result given; [ ] = remark or other dose.

SMILES	Rtt109 HAT inh	HIV Env fusion	miR122 inh	Cneo AK release	dFosB act-1	INS-1E GSIS act	dFosB act-2
C[C@@H]1CCCCO[C@@H](CN(C)S(=O)(=O)c2ccc(F)cc2)[C@H](C)CN([C@H](C)CO)C(=O)c2cc(NC(=O)Nc3ccc4c(c3)OCO4)ccc2O1	.	3[16.7 µM]	1[16.7 µM]	-14	.	5	.
CC1=C(C(=O)NC2CCCc3c2cnn3-c2cccc(C)c2C)OCCO1 (configuration not stated)	1	.	-11	4	-8	-28	.
COc1ccc(CNCCC(c2ccc(OC(C)C)cc2)c2ccccc2OC)cc1 (configuration not stated)	-1	?	.	.	-4	5	.
C[C@@H]1CN([C@H](C)CO)C(=O)c2cc(N(C)C)ccc2O[C@@H](C)CCCCO[C@H]1CN(C)Cc1ccc(C(=O)Nc2ccccc2N)cc1	.	.	.	.	.	7	.
Cc1noc(C)c1S(=O)(=O)N(C)C[C@H]1Oc2ccc(NC(=O)NC3CCCCC3)cc2CC(=O)N([C@H](C)CO)C[C@@H]1C	.	2[16.7 µM]	3[16.7 µM]	3	.	3	.
O=C(C1=C[C@H](C2CC2)C[C@H](OCCCCO)O1)N1CCCC1	.	22[16.7 µM]	.	15	.	.	.
COc1ccc(NS(=O)(=O)c2cc(NC(=O)c3cc(=O)c4ccccc4o3)ccc2OC)cc1	-17	26	.	.	48*	.	6
COc1ccc(Cc2nnc(NC(=O)c3cccc(F)c3)s2)cc1OC	-2	8	7	-2	19*	7	2
COc1ccc(S(=O)(=O)Nc2ccc3c(c2)CC(=O)N([C@H](C)CO)C[C@H](C)[C@@H](CN(C)C(=O)NC2CCCCC2)O3)cc1	.	1[16.7 µM]	7[16.7 µM]	1	.	-1	.
COc1ccc(C(=O)Nc2ccc(OC)c(OC)c2)cc1	-4	-93	4	1	-6	8	.
O=[N+]([O-])c1ccc(Nc2nc(N/N=C/c3cccc(F)c3)nc(N3CCCC3)n2)cc1	-2	7	.	.	120*	9	3
COc1ccc(C)cc1Nc1nc(N)c2ccccc2n1	-7	-31	8	-3	27*	46	1
COc1ccc(OC)c(-c2csc(N(C)C(=O)c3ccco3)n2)c1	19	-28	3	1	19*	15	8
COc1ccc(C(=O)CSc2nnc(CNC(=O)c3ccccc3)o2)cc1	1	-3	1	1	-3	-8	.
N/C(=N\OC(=O)COc1ccc(Cl)cc1Cl)c1cccnc1	0	.	-1	-2	24*	60*	-4
CCCNc1c(NS(=O)(=O)c2ccc3c(c2)CCCC3)c(=O)oc2ccccc12	-5	.	-4	0	60*	.	6
Cc1ccc(C(=O)OCC(=O)Nc2ccc3c(c2)OCCO3)cc1C	-8	-21	1	1	22*	6	-14
COc1cc(OC)c(/C=C2\SC(=O)N(CC(=O)Nc3ccccc3F)C2=O)c(OC)c1	2	-23	-5	-3	23*	-4	0
COc1ccc(CNC(=O)CCc2c[nH]c3ccccc23)cc1	2	9	.	1	2	14	.
CCOc1ccc(CCNC(=O)c2nnn(CC(=O)Nc3c(C)cc(C)cc3C)c2N)cc1OCC	6	-1	7	2	29*	1	2
NS(=O)(=O)c1ccc(NC(=O)CCCCC(=O)Nc2ccc(S(N)(=O)=O)cc2)cc1	0	10	.	0	53*	16	7
O=C(Cc1cccc2ccccc12)N/N=C/c1ccc(OC(=O)/C=C/c2ccco2)cc1	8	.	14	-1	18*	.	1
COc1ccc(OC)c(/C=N/NC(=O)c2[nH]nc3c2CCc2ccccc2-3)c1	22	-187	-8	.	23*	13	0
CCOC(=O)c1c(C)[nH]c2cc(Br)c(OC)cc12	-1	.	1	0	18*	.	5
CCCNC(=O)N1CC2(CCN(C(=O)CN(C)C)CC2)c2c(n(C)c3cc(OC)ccc23)[C@@H]1CO	.	.	.	.	.	12	.
SMILES	Rtt109 HAT inh	HIV Env fusion	miR122 inh	Cneo AK release	dFosB act-1	INS-1E GSIS act	dFosB act-2
O=C(CNc1ccc2ccccc2c1)N/N=C/c1ccc([N+](=O)[O-])o1	-3	-17	1	-1	31*	-2	4
O=C(c1cccc(Cl)c1)N1CCC(=O)N(C(COCc2ccccc2)Cc2ccccc2)CC1 (configuration not stated)	6	33	.	2	-7	.	.
CC(C)C[C@H]1CNC(=S)N1CC1CCCN1C[C@H](Cc1ccccc1)N1C[C@H](Cc2ccc(O)cc2)N(CC2CCCCC2)C1=S (some centres not stated)	-7	-89	-4	12	59*	26	2
COCC(=O)N1C[C@H]2[C@@H](c3ccccc31)[C@H](CO)N2C(=O)Nc1ccccc1Cl	.	.	-32[16.7 µM]	-3	.	10	.
CCOc1ccccc1N(C(=O)c1snc(C(N)=O)c1N)C(C(=O)NCc1ccccc1)c1ccc(O)cc1 (configuration not stated)	-1	-28	22	-2	-5	-14	.
Cn1nnnc1Sc1ncnc2scc(-c3cccc(F)c3)c12	11	-27	2	-2	-12	22	.
C[C@@H]1CCCCO[C@@H](CN(C)Cc2ccc(C(F)(F)F)cc2)[C@H](C)CN([C@@H](C)CO)C(=O)c2cc(NC(=O)NC3CCCCC3)ccc2O1	.	21[16.7 µM]	-8[16.7 µM]	4	.	-20	.
COc1cccc(NC(=O)Nc2nnc(CC(=O)NCc3ccccc3)s2)c1	-6	25	3	3	39*	-9	-3
C/C(=N\NC(=O)c1ccc(OC2OCCOC2Oc2ccc(C(=O)N/N=C(\C)c3ccncc3)cc2)cc1)c1ccncc1 (configuration not stated)	-11	-61	-3	.	97*	-8	3
COc1cccc(C(=O)N=c2sc3cc(S(C)(=O)=O)ccc3n2C)c1	13	-22	-6	.	27*	-2	2
O=C(Nc1ccc(S(=O)(=O)Nc2nccs2)cc1)c1ccc(N2C(=O)c3ccccc3C2=O)cc1	-8	-6	.	.	33*	1	-1
Cc1ccc(C)c(NC(=O)Cn2nnc(C(=O)NCc3ccco3)c2N)c1	1	2	10	-6	30*	-1	-5
C[C@H]1CN([C@@H](C)CO)C(=O)c2cc(C#CC(C)(C)O)cnc2O[C@@H]1CN(C)Cc1cccc(F)c1	.	13[16.7 µM]	19[16.7 µM]	.	.	27	.
COc1ccc(S(=O)(=O)Nc2ccc3c(c2)C(=O)N([C@H](C)CO)C[C@@H](C)[C@@H](CN(C)C(=O)Nc2ccccc2)OCCCC[C@@H](C)O3)cc1	.	-4[16.7 µM]	9[16.7 µM]	4	.	-21	.
